In assay [1] the target is T1, Antigen-presenting glycoprotein CD1d (Mus musculus) (UniProt P11609+P11610). Briefly: Binding affinity to CD1d in C57BL/6 mouse HMNC cells assessed as iNKT cells stimulation by measuring increase in IL-2 production at 25 nM incubated for 72 hrs by ELISA. It counts as cell-based. The method in brief: (§1)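 Primary murine hepatic mononuclear cells (HMNCs), which contain iNKT cells, were incubated with each glycolipid at 25 nM for 72 h. Cytokines released into the medium were quantified by ELISA, with α-GalCer as positive control.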
(In general: In an ELISA, binding on a coated surface is turned into a signal by an enzyme label.)

Assay [2] deals with T1, Antigen-presenting glycoprotein CD1d (Mus musculus). Briefly: Binding affinity to CD1d in C57BL/6 mouse HMNC cells assessed as iNKT cells stimulation by measuring increase in IL17 production at 25 nM incubated for 72 hrs by ELISA. It counts as cell-based. Summed up:
as §1

For assay [3] the target is unchanged. The assay can be described thus: Covalent binding affinity to mouse CD1d at 14.6 equivalent incubated in tris buffer with tween 20 at pH 7.5 to 8 for 16 hrs by MALDI-TOF MS analysis. It counts as protein assay. The method in brief: (§2)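 Samples of CD1d protein incubated with each ligand were analysed by MALDI-TOF mass spectrometry. The aim was to detect covalent conjugates formed between a CD1d cysteine and the ligand's α-fluorocarbonyl group.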

Assay [4] has the same target. The assay can be described thus: Binding affinity to CD1d in C57BL/6 mouse HMNC cells assessed as iNKT cells stimulation by measuring increase in Th2-type cytokine, IL-4 production at 25 nM incubated for 72 hrs by ELISA. The format is cell-based. Summed up:
as §1

The target is the same in assay [5]. The assay can be described thus: Covalent binding affinity to mouse CD1d at 10 equivalent incubated for 3 hrs by coomassie blue staining based SDS-PAGE analysis. The format is protein assay. The method in brief: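 CD1d protein was incubated with each ligand under several reported or modified conditions. Samples were then denatured and resolved by SDS-PAGE. Gels were stained with Coomassie blue to look for covalent CD1d–ligand adduct bands alongside intact protein.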

For assay [6] the target is unchanged. The assay can be described thus: Covalent binding affinity to mouse CD1d at 14.6 equivalent incubated in tris buffer without tween 20 at pH 7.5 to 8 for 16 hrs by MALDI-TOF MS analysis. The format is protein assay. The method in brief:
as §2

Assay [7] shares this target. The assay can be described thus: Covalent binding affinity to mouse CD1d at 5 equivalent incubated in DBPS buffer without tween 20 for 3 hrs by MALDI-TOF analysis. The format is protein assay. Summed up:
as §2

The target is the same in assay [8]. The assay can be described thus: Binding affinity to CD1d in C57BL/6 mouse HMNC cells assessed as iNKT cells stimulation by measuring Th1-type cytokine, IFNgamma production at 25 nM incubated for 72 hrs by ELISA. It counts as cell-based. The method in brief: as §1
For assay [9] the target is unchanged. Briefly: Binding affinity to CD1d in C57BL/6 mouse HMNC cells assessed as iNKT cells stimulation by measuring increase in ratio of IL-4 to IFNgamma (IL-4/IFNgamma) level at 25 nM incubated for 72 hrs by ELISA. The format is cell-based.
Assay [10] has the same target. The assay can be described thus: Covalent binding affinity to mouse CD1d at 5 equivalent incubated in DBPS buffer with tween 20 for 3 hrs by MALDI-TOF analysis. It counts as protein assay. Summed up: as §2

Molecules are shown by their SMILES. The source made the active and inactive calls. The calls are words filed in the database; no cut-off is given here.

For the compound `CCCCCCCCCCCCCC[C@@H](O)[C@@H](O)[C@H](CO[C@H]1O[C@H](CO)[C@H](O)[C@H](O)[C@H]1O)NC(=O)CCCCCCCCCCCCCCCCCCCCC(=O)CF`, the result in assay [1], in assay [2], in [4] and in assay [9] was Active. For the same compound, the result in assay [3], in assay [5], in assay [6], in [7], in assay [8] and in assay [10] was inactive.
Take `CCCCCCCCCCCCCC[C@@H](O)[C@@H](O)[C@H](CO[C@H]1O[C@H](CO)[C@H](O)[C@H](O)[C@H]1O)NC(=O)CCCCCCCCCCCCCCCCC(=O)CF`: the outcome in [1] and in assay [4] was Active. Further, the result in assay [5], in assay [7], in assay [8] and in assay [10] was inactive.
Turning to `CCCCCCCCCCCCCCCCCCCCCCCCCC(=O)N[C@@H](CO[C@H]1O[C@H](CO)[C@H](O)[C@H](O)[C@H]1O)[C@H](O)[C@H](O)CCCCCCCCCCCCCC`, the result in [1], in assay [2] and in assay [4] was Active.
On to `CCCCCCCCCCCCCC[C@@H](O)[C@@H](O)[C@H](CO[C@H]1O[C@H](CO)[C@H](O)[C@H](O)[C@H]1O)NC(=O)CCCCCCCCCCCCCCCCCCC(=O)CF`, for which the result in [1], in [2], in assay [4] and in assay [9] was Active. The outcome in [5], in assay [7], in assay [8] and in assay [10] was inactive.
As to `CCCCCCCCCCCCCCCCCCCCCCCC(=O)N[C@@H](CO[C@H]1O[C@H](CO)[C@H](O)[C@H](O)[C@H]1O)[C@H](O)[C@H](O)CCCCC`, the outcome in assay [4] and in assay [8] was inactive. Also, the result in assay [9] was Active.
As for `CCCCCCCCCCCCCC[C@@H](O)[C@@H](O)[C@H](CO[C@H]1O[C@H](CO)[C@H](O)[C@H](O)[C@H]1O)NC(=O)CCCCCCCCCCCCCCCCCCCC(=O)CF`, the outcome in [1], in [2], in assay [4] and in assay [9] was Active. Besides, the outcome in assay [5], in assay [7], in assay [8] and in [10] was inactive.
On to `CCCCCCCCCCCCCC[C@@H](O)[C@@H](O)[C@H](CO[C@H]1O[C@H](CO)[C@H](O)[C@H](O)[C@H]1O)NC(=O)CCCCCCCCCCCCCCCCCC(=O)CF`, for which the result in [1], in assay [4] and in [9] was Active. For the same compound, the outcome in assay [5], in assay [7], in assay [8] and in [10] was inactive.

These data come from ChEMBL document CHEMBL4304754, “Development of α-GalCer Analogues with an α-Fluorocarbonyl Moiety as Th2-Selective Ligands of CD1d” (ACS Med Chem Lett, 2019).
